# Experimental data as given in ChEMBL document CHEMBL2169855, “Carbamoyl pyridone HIV-1 integrase inhibitors. 1. Molecular design and establishment of an advanced two-metal binding pharmacophore” (J Med Chem, 2012).
# What was measured:
# [1] = biological target: Human immunodeficiency virus type 1 integrase (Human immunodeficiency virus 1, UniProt Q7ZJM1); assay: Inhibition of HIV1 integrase strand transfer activity using pre-incubation and wash with Mg2+ cofactor by ELISA based microtiter plate integration assay
# Summary of the method: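 Preformed IN–substrate DNA complex on microtiter plate, unbound IN washed out; compound preincubated with complex 30 min at 30 °C in 30 mM MOPS pH 7.2, 10 mM DTT, 5% glycerol, 100 μg/mL BSA; Mg2+ 15 mM throughout; strand transfer started with digoxigenin-labeled target DNA, products quantified by anti-Dig ELISA; mean ± sd of three independent experiments.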
# [2] = system: Human immunodeficiency virus 1; assay: Inhibition of wild type HIV1 3B infected in human MT4 cells using cells pre-incubated with compound for 1 hr measured 4 days post viral infection by MTT assay; type: functional, organism-based; settings: Human immunodeficiency virus 1, 3B
# Summary of the method: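 MT-4 cells (2.5 × 10^4/well, RPMI 1640 + 10% FBS) exposed to compound dilutions 1 h, then infected with HIV-1 IIIB (MOI 0.001 or TCID50 4 to 10); after 4 days viability read by MTT absorbance at 560/690 nm; mean ± sd of three independent experiments.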
# [3] = Cytotoxicity against human MT4 cells incubated for 4 days by MTT assay; type: cell-based
# Summary of the method: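 Uninfected MT-4 cells, 2.5 × 10^4/well, cultured with graded compound concentrations for 4 days; growth inhibition measured by MTT absorbance at 560 and 690 nm.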
# [4] = system: Human immunodeficiency virus 1; assay: Resistance index, ratio of IC50 for HIV1 3B containing integrase N155H mutant to IC50 for wild type HIV1 3B; type: functional
# Summary of the method: (§1)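 Integrase mutations introduced into pNL432 molecular clone; plasmids transfected into 293T cells, supernatants harvested after 2 days and stored at −80 °C. Mutant and wild-type viruses tested in HeLa-CD4 cells carrying HIV-1 LTR-driven β-galactosidase reporter. Fold change is mutant IC50 over wild-type IC50.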
# [5] = system: Human immunodeficiency virus 1; assay: Resistance index, ratio of IC50 for HIV1 3B containing integrase Y143R mutant to IC50 for wild type HIV1 3B; type: functional; summary of the method: as §1
# [6] = system: Human immunodeficiency virus 1; assay: Inhibition of wild type HIV1 3B infected in human MT4 cells using cells pre-incubated with compound for 1 hr measured 4 days post viral infection in presence of 20 mg/ml HSA by MTT assay; type: functional, organism-based; settings: Human immunodeficiency virus 1, 3B
# [7] = system: Human immunodeficiency virus 1; assay: Potency shift, ratio of IC50 for wild type HIV1 3B infected in human MT4 cells in presence of 20 mg/ml HSA to IC50 for wild type HIV1 3B infected in human MT4 cells in absence of HSA; type: functional
# Summary of the method: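 MT-4 cells (2.5 × 10^4/well) preincubated 1 h with graded compound, then infected with HIV-1 IIIB (MOI 0.001 or TCID50 4 to 10), with or without human serum albumin 20 mg/mL; after 4 days viability read by MTT absorbance at 560/690 nm. Fold-shift = IC50 with HSA over IC50 without.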
# [8] = Total clearance in fed rat at 1 mg/kg, iv measured up to 24 hrs; type: ADME, organism-based; design: dose 1 mg/kg, route intravenous; settings: in vivo
# Summary of the method: (§2)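 Intravenous 1 mg/kg, fed conditions; vehicle DMA/PEG/saline (1:4:5) for rats, 50 mM N-methylglucamine in 3% mannitol for dogs and monkeys; rat blood via jugular cannula; plasma collected up to 24 h, centrifuged 16000g 3 min, held at −20 °C; noncompartmental analysis.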
# [9] = Terminal half life in fed rat at 1 mg/kg, iv measured up to 24 hrs; type: ADME, organism-based; design: dose 1 mg/kg, route intravenous; settings: in vivo, read-out: beta t1/2 (converted); summary of the method: as §2
# [10] = AUC (0 to infinity) in fed rat at 5 mg/kg, po measured up to 24 hrs; type: ADME, organism-based; design: time infinity, dose 5 mg/kg, route oral; settings: plasma
# [11] = Half life in fed rat at 5 mg/kg, po measured up to 24 hrs; type: ADME, organism-based; design: dose 5 mg/kg, route oral; settings: in vivo
# [12] = Volume of distribution at steady state in fed rat at 1 mg/kg, iv measured up to 24 hrs; type: ADME, organism-based; design: dose 1 mg/kg, route intravenous; settings: in vivo, read-out: Vdss; summary of the method: as §2
# [13] = Oral bioavailability in fed rat at 5 mg/kg measured up to 24 hrs; type: ADME, organism-based; settings: in vivo
# [14] = Plasma concentration in fed rat at 5 mg/kg, po measured at 24 hrs; type: ADME, organism-based; design: dose 5 mg/kg, route oral
# [15] = Ratio of Plasma concentration in fed rat at 5 mg/kg, po measured at 24 hrs to IC50 for wild type HIV1 3B infected in human MT4 cells in presence of 20 mg/ml HSA
# [16] = Total clearance in fed beagle dog at 1 mg/kg, iv measured up to 24 hrs; type: ADME, organism-based, Canis lupus familiaris; design: dose 1 mg/kg, route intravenous; settings: in vivo; summary of the method: as §2
# [17] = Terminal half life in fed beagle dog at 1 mg/kg, iv measured up to 24 hrs; type: ADME, organism-based, Canis lupus familiaris; design: dose 1 mg/kg, route intravenous; settings: in vivo, read-out: beta t1/2 (converted); summary of the method: as §2
# [18] = Volume of distribution at steady state in fed beagle dog at 1 mg/kg, iv measured up to 24 hrs; type: ADME, organism-based, Canis lupus familiaris; design: dose 1 mg/kg, route intravenous; settings: in vivo, read-out: Vdss; summary of the method: as §2
# [19] = Oral bioavailability in fed beagle dog at 5 mg/kg measured up to 24 hrs; type: ADME, organism-based, Canis lupus familiaris; settings: in vivo
# [20] = Total clearance in fed cynomolgus monkey at 1 mg/kg, iv measured up to 24 hrs; type: ADME, organism-based, Macaca fascicularis; design: dose 1 mg/kg, route intravenous; settings: in vivo; summary of the method: as §2
# [21] = Terminal half life in fed cynomolgus monkey at 1 mg/kg, iv measured up to 24 hrs; type: ADME, organism-based, Macaca fascicularis; design: dose 1 mg/kg, route intravenous; settings: in vivo, read-out: beta t1/2 (converted); summary of the method: as §2
# [22] = Volume of distribution at steady state in fed cynomolgus monkey at 1 mg/kg, iv measured up to 24 hrs; type: ADME, organism-based, Macaca fascicularis; design: dose 1 mg/kg, route intravenous; settings: in vivo, read-out: Vdss; summary of the method: as §2
# [23] = Oral bioavailability in fed cynomolgus monkey at 5 mg/kg measured up to 24 hrs; type: ADME, organism-based, Macaca fascicularis; settings: in vivo
# [24] = Ratio of Plasma concentration in fed beagle dog at 5 mg/kg, po measured at 24 hrs to IC50 for wild type HIV1 3B infected in human MT4 cells in presence of 20 mg/ml HSA
# [25] = Ratio of Plasma concentration in fed cynomolgus monkey at 5 mg/kg, po measured at 24 hrs to IC50 for wild type HIV1 3B infected in human MT4 cells in presence of 20 mg/ml HSA
# [26] = Inhibition of CYP450; type: ADME
# [27] = system: Human immunodeficiency virus 1; assay: Resistance index, ratio of IC50 for HIV1 3B containing integrase Q148K mutant to IC50 for wild type HIV1 3B
# Human immunodeficiency virus type 1 integrase, sequence (Q7ZJM1 whole entry): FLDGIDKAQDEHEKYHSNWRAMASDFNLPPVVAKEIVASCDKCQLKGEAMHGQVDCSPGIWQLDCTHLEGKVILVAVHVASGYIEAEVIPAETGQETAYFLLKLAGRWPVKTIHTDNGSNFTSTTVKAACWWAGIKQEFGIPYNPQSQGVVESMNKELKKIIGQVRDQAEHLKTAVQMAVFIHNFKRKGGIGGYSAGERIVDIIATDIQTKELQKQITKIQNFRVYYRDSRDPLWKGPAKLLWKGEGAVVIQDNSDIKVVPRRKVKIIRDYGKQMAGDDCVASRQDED
smiles,measurement,setting,value
COCCNC(=O)c1[nH]cc(C(=O)NCc2ccc(F)cc2)c(=O)c1O,IC50,[1],130 nM
same,IC50,[2],110 nM
same,CC50 at 96 h,[3],16 µM
O=C(NCCO)c1[nH]cc(C(=O)NCc2ccc(F)cc2)c(=O)c1O,IC50,[1],300 nM
same,IC50,[2],5500 nM
same,CC50 at 96 h,[3],> 200 µM
NC(=O)c1[nH]cc(C(=O)NCc2ccc(F)cc2)c(=O)c1O,IC50,[1],380 nM
same,IC50,[2],5500 nM
same,CC50 at 96 h,[3],40 µM
CNC(=O)c1[nH]cc(C(=O)NCc2ccc(F)cc2)c(=O)c1O,IC50,[1],1300 nM
same,IC50,[2],120 nM
same,CC50 at 96 h,[3],8.5 µM
CN(C)C(=O)c1[nH]cc(C(=O)NCc2ccc(F)cc2)c(=O)c1O,IC50,[1],540 nM
same,IC50,[2],1600 nM
same,CC50 at 96 h,[3],5.1 µM
COC(=O)c1[nH]cc(C(=O)NCc2ccc(F)cc2)c(=O)c1O,IC50,[1],18 nM
same,IC50,[2],10 nM
same,CC50 at 96 h,[3],19 µM
same,Ratio IC50,[4],21
same,Ratio IC50,[5],1.5
same,IC50,[6],120 nM
same,Ratio IC50,[7],12
same,clearance,[8],1.2 mL/min/kg
same,half-life,[9],282 min
same,AUC(0-inf),[10],41200 ng·h/mL
same,half-life,[11],252 min
same,Vd,[12],0.2 L/kg
same,bioavailability,[13],53%
same,concentration at 24 h,[14],130 ng/mL
same,Ratio,[15],3.4
same,clearance,[16],0.84 mL/min/kg
same,half-life,[17],228 min
same,Vd,[18],0.14 L/kg
same,bioavailability,[19],46%
same,clearance,[20],2.4 mL/min/kg
same,half-life,[21],318 min
same,Vd,[22],0.3 L/kg
same,bioavailability,[23],22%
same,Ratio,[24],6
same,Ratio,[25],1.6
same,inhibition (INH),[26],Not Active
same,Ratio IC50,[27],200
O=C(O)c1[nH]cc(C(=O)NCc2ccc(F)cc2)c(=O)c1O,IC50,[1],10 nM
same,IC50,[2],1400 nM
same,CC50 at 96 h,[3],> 200 µM
COc1cc2c(cc1Cc1cccc(Cl)c1F)c(=O)c(C(=O)O)cn2[C@H](CO)C(C)C [ELVITEGRAVIR],IC50,[2],1.3 nM
same,IC50,[6],29 nM
Cc1nnc(C(=O)NC(C)(C)c2nc(C(=O)NCc3ccc(F)cc3)c(O)c(=O)n2C)o1 [RALTEGRAVIR],IC50,[2],6.2 nM
same,IC50,[6],29 nM
